Results taken from ChEMBL document CHEMBL1800073, “Inhibition of 1-deoxy-D-xylulose-5-phosphate reductoisomerase by lipophilic phosphonates: SAR, QSAR, and crystallographic studies” (J Med Chem, 2011).
Active and inactive are the calls of the source. No cut-off for these calls is given here.

Key:
[1] = Inhibition of Escherichia coli recombinant DXR using DXP as substrate and MgCl2 as cofactor preincubated for 10 mins
Procedure, shortened: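 Purified enzyme at 10 nM in 50 mM HEPES pH 7.5 with 2 mM MgCl2, 50 µM NADPH and 25 µg/mL BSA. Inhibitor was preincubated with the enzyme for 10 min at 30 °C, then 100 µM DXP was added. IC50 came from dose-response fits of initial velocities, at least three experiments.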

Escherichia coli = experiment: Inhibition of Escherichia coli recombinant DXR using DXP as substrate and MgCl2 as cofactor at 100 uM preincubated for 10 mins
Procedure, shortened: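 Purified recombinant EcDXR (10 nM) with 2 mM MgCl2, 50 µM NADPH, 50 mM HEPES pH 7.5, 25 µg/mL BSA. Inhibitor pre-incubated with enzyme 10 min at 30 °C; reaction started with 100 µM DXP; NADPH consumption followed at 340 nm.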

[2] = molecular target: T1, 1-deoxy-D-xylulose 5-phosphate reductoisomerase (Mycobacterium tuberculosis) (UniProt P9WNS1); experiment: Inhibition of Mycobacterium tuberculosis recombinant DXR expressed in Escherichia coli BL21 (DE3) using DXP as substrate and MgCl2 as cofactor at 100 uM preincubated for 10 mins
T1 sequence (whole entry): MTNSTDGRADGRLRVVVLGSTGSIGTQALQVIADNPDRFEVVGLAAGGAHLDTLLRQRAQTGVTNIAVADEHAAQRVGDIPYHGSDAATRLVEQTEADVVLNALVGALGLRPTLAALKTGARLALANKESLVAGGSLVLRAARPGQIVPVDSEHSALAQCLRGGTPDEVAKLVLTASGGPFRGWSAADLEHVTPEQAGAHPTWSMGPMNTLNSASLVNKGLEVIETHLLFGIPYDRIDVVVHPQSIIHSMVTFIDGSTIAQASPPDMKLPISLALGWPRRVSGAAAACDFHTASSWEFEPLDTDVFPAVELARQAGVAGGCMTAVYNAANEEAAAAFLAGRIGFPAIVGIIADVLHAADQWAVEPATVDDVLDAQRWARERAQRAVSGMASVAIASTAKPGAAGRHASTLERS
Procedure, shortened: (§1)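 Assay used 50 nM enzyme in 50 mM HEPES pH 7.6 with 4 mM MgCl2, 50 µM NADPH and 25 µg/mL BSA, plus 100 µM DXP added after a 10 min, 30 °C preincubation. IC50 came from initial velocities, at least three experiments.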

[3] = Inhibition of DXR
[4] = molecular target: T2, 1-deoxy-D-xylulose 5-phosphate reductoisomerase (Mycobacterium tuberculosis, UniProt P9WNS1); experiment: Inhibition of Mycobacterium tuberculosis recombinant DXR expressed in Escherichia coli BL21 (DE3) using DXP as substrate and MgCl2 as cofactor preincubated for 10 mins; procedure, shortened: as §1
T2 sequence (P9WNS1 whole entry): T1 sequence (whole entry)

## O=P(O)(O)Cc1ccc(OCc2ccccc2)cn1
[1]
  pKi: 3.52
Escherichia coli
  inhibition: inactive
[2]
  inhibition: inactive

## O=P(O)(O)C(Nc1nccc2ccccc12)P(=O)(O)O
[1]
  Ki: 6.3 µM
[3]
  IC50: 4 µM

## O=P(O)(O)CCc1ccccc1
[1]
  pKi: 3.52
Escherichia coli
  inhibition: inactive
[2]
  inhibition: inactive

## O=P(O)(O)CCc1ccccn1
[1]
  Ki: 18.6 µM
  pKi: 4.73
[2]
  inhibition: inactive

## CC(=O)N(O)CCCP(=O)(O)O [FR-900098]
[1]
  Ki: 0.019 µM
  pKi: 7.72
[4]
  Ki: 0.13 µM

## O=C(Cc1ccc(-c2ccccc2)cn1)NO
[1]
  pKi: < 3.52
Escherichia coli
  inhibition: inactive
[2]
  inhibition: inactive

## O=P(O)(O)Cc1ccncc1
[1]
  Ki: 3.5 µM
  pKi: 5.46
[4]
  Ki: 6.8 µM

## O=C(O)Cc1ccncc1
[1]
  pKi: 3.52
Escherichia coli
  inhibition: inactive
[2]
  inhibition: inactive

## O=P(O)(O)Cc1cccnc1
[1]
  Ki: 5 µM
  pKi: 5.3
[2]
  inhibition: inactive

## CC(=O)N(O)CCC(c1ccc(Cl)c(Cl)c1)P(=O)(O)O (racemic)
[1]
  Ki: 0.036 µM
  pKi: 7.44
[4]
  Ki: 1.5 µM

## O=P(O)(O)Cc1ccc(-c2ccc3ccccc3c2)cn1
[1]
  Ki: 13.9 µM
  pKi: 4.86
[2]
  inhibition: inactive

## O=P(O)(O)Cc1ccc2ccccc2n1
[1]
  Ki: 7.9 µM
  pKi: 5.1
[4]
  Ki: 6.9 µM

## O=C(O)Cc1cccnc1
[1]
  pKi: < 3.52
Escherichia coli
  inhibition: inactive
[2]
  inhibition: inactive

## O=C(NO)c1ccccn1
[1]
  pKi: < 3.52
Escherichia coli
  inhibition: inactive
[2]
  inhibition: inactive

## O=C(Cc1ccccn1)NO
[1]
  pKi: 3.52
Escherichia coli
  inhibition: inactive
[2]
  inhibition: inactive

## O=P(O)(O)Cc1ccc(O)cn1
[1]
  Ki: 0.7 µM
  pKi: 6.15
[4]
  Ki: 17.3 µM

## O=c1cccc(CCP(=O)(O)O)[nH]1
[1]
  pKi: 3.52
Escherichia coli
  inhibition: inactive
[2]
  inhibition: inactive

## O=P(O)(O)Cc1ccc(-c2ccccc2)cn1
[1]
  Ki: 0.42 µM
  pKi: 6.38
[4]
  Ki: 3.2 µM

## O=S(=O)(O)Cc1ccc(-c2ccccc2)cn1
[1]
  pKi: < 3.52
Escherichia coli
  inhibition: inactive
[2]
  inhibition: inactive

## O=c1ccc(-c2ccccc2)cn1O [1-HYDROXY-5-PHENYLPYRIDIN-2(1H)-ONE]
[1]
  Ki: 0.7 µM
[4]
  Ki: 21.8 µM

## O=P(O)(O)Cc1ccc(-c2ccc(Cl)cc2)cn1
[1]
  Ki: 1.6 µM
  pKi: 5.8
[2]
  inhibition: inactive

## O=P(O)(O)Cc1ccc(Br)cn1
[1]
  Ki: 6.7 µM
  pKi: 5.17
[4]
  Ki: 45.2 µM

## O=CN(O)CCC(c1ccc(Cl)c(Cl)c1)P(=O)(O)O (centres undefined)
[1]
  Ki: 0.058 µM
  pKi: 7.24
[4]
  Ki: 1.2 µM

## O=P(O)(O)Cc1ccccc1 [BENZYLPHOSPHONIC ACID]
[1]
  pKi: 3.52
Escherichia coli
  inhibition: inactive
[2]
  inhibition: inactive

## O=P(O)(O)c1ccccc1 [PHENYLPHOSPHONIC ACID]
[1]
  pKi: 3.52
Escherichia coli
  inhibition: inactive
[2]
  inhibition: inactive

## O=P(O)(O)Cc1cc(Br)ccn1
[1]
  Ki: 3.5 µM
  pKi: 5.46
[4]
  Ki: 32.7 µM

## O=C(O)Cc1ccccn1
[1]
  pKi: 3.52
Escherichia coli
  inhibition: inactive
[2]
  inhibition: inactive

## O=C(O)c1ccccn1 [2-PICOLINIC ACID]
[1]
  pKi: 3.52
Escherichia coli
  inhibition: inactive
[2]
  inhibition: inactive

## Cc1ccc(-c2ccc(CP(=O)(O)O)nc2)cc1
[1]
  Ki: 3.9 µM
  pKi: 5.41
[2]
  inhibition: inactive

## O=C(O)Cc1ccc(-c2ccccc2)cn1
[1]
  pKi: < 3.52
Escherichia coli
  inhibition: inactive
[2]
  inhibition: inactive

## O=P(O)(O)c1ccccn1
[1]
  pKi: 3.52
Escherichia coli
  inhibition: inactive
[2]
  inhibition: inactive

## O=P(O)(O)Cc1ccc(Cl)c(Cl)c1
[1]
  pKi: 3.52
Escherichia coli
  inhibition: inactive
[2]
  inhibition: inactive

## O=P(O)(O)Cc1cc(-c2ccccc2)ccn1
[1]
  Ki: 1.1 µM
  pKi: 5.96
[4]
  Ki: 6.9 µM

## O=C(O)c1ccc(-c2ccccc2)cn1
[1]
  pKi: < 3.52
Escherichia coli
  inhibition: inactive
[2]
  inhibition: inactive

## O=P(O)(O)Cc1ccncn1
[1]
  Ki: 3.5 µM
  pKi: 5.46
[4]
  Ki: 12.4 µM

## O=P(O)(O)C(Nc1ccc(Cl)cn1)P(=O)(O)O
[1]
  Ki: 15.3 µM
[2]
  inhibition: inactive
[3]
  IC50: 7 µM

## O=P(O)(O)Cc1cc(-c2ccc(F)cc2)ccn1
[1]
  Ki: 3.5 µM
  pKi: 5.46
[2]
  inhibition: inactive

## O=P(O)(O)Cc1ccccn1 [PYRIDIN-2-YLMETHYLPHOSPHONIC ACID]
[1]
  Ki: 2.3 µM
  pKi: 5.64
[4]
  Ki: 1.6 µM

## O=P(O)(O)Cc1ccc(-c2ccc(F)cc2)cn1
[1]
  Ki: 1.1 µM
  pKi: 5.96
[4]
  Ki: 50.7 µM

## O=P(O)(O)Cc1cnccn1
[1]
  Ki: 11.2 µM
  pKi: 4.95
[2]
  inhibition: inactive

## O=P(O)(O)CCc1ccccc1O
[1]
  pKi: 3.52
Escherichia coli
  inhibition: inactive
[2]
  inhibition: inactive

## O=P(O)(O)CCCc1ccccn1
[1]
  Ki: 9.5 µM
  pKi: 5.02
[2]
  inhibition: inactive

## O=P(O)(O)Cc1cccc(-c2ccccc2)n1
[1]
  Ki: 3.5 µM
  pKi: 5.46
[2]
  inhibition: inactive

## O=P(O)(O)Cc1cccc(O)c1O
[1]
  pKi: 3.52
Escherichia coli
  inhibition: inactive
[2]
  inhibition: inactive

## O=c1ccc(CP(=O)(O)O)cn1O
[1]
  pKi: 3.52
Escherichia coli
  inhibition: inactive
[2]
  inhibition: inactive

## O=P(O)(O)Cc1cccc(Br)n1
[1]
  Ki: 3.6 µM
  pKi: 5.46
[2]
  inhibition: inactive

## COc1cccc(-c2ccc(CP(=O)(O)O)nc2)c1
[1]
  Ki: 3.6 µM
  pKi: 5.46
[2]
  inhibition: inactive
